The array DNA melting data of Ke et al. (doi:10.1101/2024.01.08.574731)

Assays:
[1] = folding enthalpy; higher = less favourable; fluorescence melt of hairpins on a sequencing array, two-state fit; conditions: sodium 0.088 M
How it was run: (§1)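 Melting temperature and folding enthalpy were obtained by bootstrapped two-state fitting. Fits used Cy3 fluorescence of library hairpins with annealed Cy3 and quencher oligos on a sequenced MiSeq flow cell, imaged in 50 mM Na-HEPES pH 8.0, 25 mM NaCl in 2.5 °C steps up to 60 °C and normalised to pre-quench Cy3 and control constructs. Four replicates were combined by inverse-variance weighting, and fitted temperatures were raised by 9.35 °C to match UV melts.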

[2] = melting temperature; fluorescence melt of hairpins on a sequencing array, two-state fit, raised by 9.35 °C to match UV melts; conditions: sodium 0.088 M
How it was run: as §1

Sequence	folding enthalpy [1]	Tm [2]
GTGTACGAAAGTACCCAC ((((((....)))..)))	-10.3 kcal/mol	31.9 °C
GCTGCCGGAAACGACAGC ((((.((....)).))))	-45.7 kcal/mol	55.2 °C
GCCAACGGAAACGTCGGC (((.(((....))).)))	-42.8 kcal/mol	51.1 °C
GTCGGTGGAAACACTGAC (((.(((....))).)))	-40.6 kcal/mol	54.4 °C
GCTGACGAAAGTCACAGC ((((((....)))..)))	-15.4 kcal/mol	45.3 °C
GGGAGAGGAAACTCTCCC (((((((....)))))))	-42.9 kcal/mol	64.8 °C
GATCATTGAGATGATC ((((((....))))))	-39.4 kcal/mol	49.8 °C
GATCAGGCAGCTGATC ((((((....))))))	-34.2 kcal/mol	52.4 °C
GCGTGTGGAAACACACAC (.(((((....))))).)	-13.7 kcal/mol	44.4 °C
GACTGCGGAAACGTAGTC ((((.((....)).))))	-39.6 kcal/mol	52.6 °C
GCGCTGACGAAAGTCCGC (((..(((....))))))	-25.1 kcal/mol	51 °C
GAAGCGGGAAACCACTTC ((((.((....)).))))	-32.1 kcal/mol	41.8 °C
GGGGTTGGAAACGACTCC ((.((.(....).)).))	-23.1 kcal/mol	41.6 °C
GCGACGCGAAAGCATGGC ((.(.((....)).).))	-9.76 kcal/mol	40.4 °C
GATCCATCTGTGGATC ((((((....))))))	-36.4 kcal/mol	54.3 °C
GGCCAGGGAAACCCGACC ((.(.((....)).).))	-11.9 kcal/mol	32.5 °C
GACCTACGAAAGTACGTC (((.(((....))).)))	-24.6 kcal/mol	36.2 °C
GTCTTTGGAAACAAAGGC (.(((((....))))).)	-29.3 kcal/mol	46.6 °C
CGTAAGCGGAAACGCACG (((..(((....))))))	-22.6 kcal/mol	41.8 °C
GAGCCCGAAAGGGCACTC ((((((....)))..)))	-11 kcal/mol	62.2 °C
GTCCTCGGAAACGAGAAC ((.((((....)))).))	-20.7 kcal/mol	39.7 °C
GGGGCTGGAAACAACCCC ((((.((....)).))))	-41.2 kcal/mol	49.2 °C
GACTGGGGAAACCCAATC ((.((((....)))).))	-14.6 kcal/mol	31.7 °C

Sequence	folding enthalpy [1]	Tm [2]
GTATCCGAAAGGACGTAC ((((((....)))..)))	-9.37 kcal/mol	25.9 °C
GCGTTTATACGC ((((....))))	-27.7 kcal/mol	55.7 °C
GATGAGCGAAAGCTTATC (((.(((....))).)))	-28.3 kcal/mol	49.1 °C
GTCTCGCCGAAAGGCGAC (((..(((....))))))	-6.03 kcal/mol	39.5 °C
GACCACGAAAGTGGGTC ((((((....))).)))	-13.7 kcal/mol	60.1 °C
GGGTGGGGAAACCCGCTC (.(.(((....))).).)	-17.7 kcal/mol	49.1 °C
CGGGCGGAAACGCATCCG ((((((....)))..)))	-15.9 kcal/mol	44.3 °C
GCGAGCCGAAAGGCCCGC (((.(((....))).)))	-26.1 kcal/mol	67.8 °C
GCATTCGAAAGAAGTTGC ((((((....)))..)))	-7.36 kcal/mol	26 °C
GCGAAATTTCGC ((((....))))	-42.6 kcal/mol	51.7 °C
GTGGATGGAAACATCTGC (..((((....))))..)	-23 kcal/mol	37.6 °C
GACGAAGGAAACTTTGTC (((.(((....))).)))	-28.3 kcal/mol	41.6 °C
GACCCCGAAAGGGAAGTC ((((((....)))..)))	-16.1 kcal/mol	42.1 °C
GAACTACGAAAGTACTTC (((.(((....))).)))	-9.53 kcal/mol	25.9 °C
GCCCGGCGAAAGCTGAGC ((.(.((....)).).))	-18.3 kcal/mol	48.7 °C
GTCGTAGGAAACTATGAC (((.(((....))).)))	-35.4 kcal/mol	45.2 °C
GTGTACGAAAGTACAC ((((((....))))))	-29.7 kcal/mol	69.1 °C
GATCACCACTGTGATC ((((((....))))))	-43.5 kcal/mol	56.1 °C
GATCCGACTCCGGATC ((((((....))))))	-44.3 kcal/mol	55.1 °C
GATCAGGGACCTGATC ((((((....))))))	-50.5 kcal/mol	54.3 °C
CTTCGGAAACGAAG (((((....)))))	-20.9 kcal/mol	50.3 °C
GCTTGCGAAAGCAATAGC ((((((....)))..)))	-15.3 kcal/mol	47.1 °C
GATCGCTCTGGCGATC ((((((....))))))	-37.7 kcal/mol	69.1 °C

Sequence	folding enthalpy [1]	Tm [2]
GCATTCGAAAGAACATGC ((((((....)))..)))	-15.8 kcal/mol	33 °C
GCAGCACGAAAGTGTTGC (((.(((....))).)))	-37.2 kcal/mol	60.6 °C
GTAGCACGAAAGTGATAC (((.(((....))).)))	-39 kcal/mol	58.4 °C
GGGAGCGAAAGCTACCCC ((((((....)))..)))	-12 kcal/mol	59.8 °C
GGTTGCGAAAGCAAAACC ((((((....)))..)))	-19.5 kcal/mol	48.9 °C
GCCCTGCGAAAGCGGCGC ((.(.((....)).).))	-15 kcal/mol	62 °C
GAGGTACGAAAGTAACTC (((.(((....))).)))	-38.6 kcal/mol	54.1 °C
GTGGACGAAAGTCGGCAC ((((((....)))..)))	-15.5 kcal/mol	39.8 °C
GGGATCGAAAGATGACCC ((((((....)))..)))	-27.8 kcal/mol	33.6 °C
GGATATGAAAATATCC ((((((....))))))	-31.6 kcal/mol	50.9 °C
GCATACGGAAACGTACGC ((.((((....)))).))	-31.4 kcal/mol	44.2 °C
GATCGAATATCGATC ((((((...))))))	-33.4 kcal/mol	50.4 °C
GTGAGGGGAAACCCCCAC (((.(((....))).)))	-31.5 kcal/mol	49.2 °C
GATCCCCATAGGGATC ((((((....))))))	-41.1 kcal/mol	62.8 °C
GGGTTGGGAAACCAGCCC (((.(((....))).)))	-46.6 kcal/mol	56 °C
GTGTCGGGAAACCAACAC ((((.((....)).))))	-33.7 kcal/mol	42.9 °C
GTTCGGGCGAAAGCCAAC (((..(((....))))))	-10.7 kcal/mol	26.2 °C
CGGACGGAAACGTCTCCG ((((((....)))..)))	-11.3 kcal/mol	35.7 °C
GATACGAAAGTATC (((((....)))))	-32.2 kcal/mol	56.6 °C
GGGAGCGAAAGCTCTCCC ((((((....)))..)))	-11.8 kcal/mol	52.2 °C
GGGTAGCGAAAGCTTCCC (((.(((....))).)))	-36.5 kcal/mol	56.6 °C
GGGATGGGAAACCGTCTC (.((.((....)).)).)	-26.1 kcal/mol	36.6 °C
GACCACGAAAGTGTCGTC ((((((....)))..)))	-18.7 kcal/mol	44.8 °C

Sequence	folding enthalpy [1]	Tm [2]
GAAAAACGAAAGTTTTC (((.(((....))))))	-15.7 kcal/mol	36.9 °C
GCGAACCGAAAGGTCGC (((.(((....))))))	-31.8 kcal/mol	67.5 °C
GTGTGGGGAAACCCGTAC ((..(((....)))..))	-20.8 kcal/mol	33.5 °C
GAGTGCGGAAACGCGTTC ((..(((....)))..))	-13 kcal/mol	34.3 °C
GGCAACCGAAAGGTCGCC (((.(((....))).)))	-37.3 kcal/mol	58.9 °C
GATCCCTAACGGGATC ((((((....))))))	-39.7 kcal/mol	57.6 °C
TGATTGAAAAATCA (((((....)))))	-10.1 kcal/mol	27.4 °C
GAGTCGCGAAAGCGTCTC (((.(((....))).)))	-22.3 kcal/mol	54.7 °C
GACATGGCGAAAGCCGTC (((..(((....))))))	-10.1 kcal/mol	50.7 °C
GTTTGCGAAAGCAATAAC ((((((....)))..)))	-12.6 kcal/mol	34.5 °C
GACGTCGGAAACGACACC (..((((....))))..)	-10.5 kcal/mol	29.3 °C
GTCGCAGAAATGCGAC ((((((....))))))	-38.1 kcal/mol	69.1 °C
GTCGTTACGAAAGTAGAC (((..(((....))))))	-29.1 kcal/mol	44.8 °C
ACGGTGAAAACCGT (((((....)))))	-22.9 kcal/mol	55 °C
GCGTAAGGAAACTTGCGC (((.(((....))).)))	-39.4 kcal/mol	54.6 °C
GGGGAACGAAAGTTTCCC (((.(((....))).)))	-36.8 kcal/mol	61.1 °C
GCACCCCGAAAGGGATGC (((.(((....))).)))	-40.6 kcal/mol	57.5 °C
GGTCACGGAAACGCGACC ((((.((....)).))))	-50.2 kcal/mol	54.4 °C
GTCTAGGGAAACTTAGAC (((((.(....).)))))	-36.3 kcal/mol	37.4 °C
GGACAAGGAAACTTGCCC ((.((((....)))).))	-20.3 kcal/mol	43 °C
GCCACGCGAAAGCATTGC ((.(.((....)).).))	-11.6 kcal/mol	28.7 °C
GCTTAGCGAAAGCTCGGC ((..(((....)))..))	-17.7 kcal/mol	36.7 °C
GGAGAGCGAAAGCTATCC (((.(((....))).)))	-42.1 kcal/mol	57.6 °C
